# Source: PubChem BioAssay
# Most compounds without a hit are left out; they make up all but 4.1% or so of the library.
# hERG protect: shields human hERG channel from block by proarrhythmic agents. Q12809. actives 0.51% (n = 310,000). CHO-hERG, FluxOR thallium flux, dofetilide IC70 present. activation (rescue from dofetilide block), less the hit threshold, % at 10 µM;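 active = activation above the mean of controls blocked by dofetilide plus 5 SD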;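 note: thallium influx through hERG after potassium depolarization seen as dye fluorescence rise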
# KCNK3 inh: human KCNK3 channel inhibition, primary screen | O14649 | CHO-KCNK3 thallium flux, FluxOR fluorescence; active compounds read low | B-score at 10 µM | actives 0.84% (n = 340,000) | AID 602410;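 active = B-score under library mean minus 4 SD, starting fluorescence ratio at most library mean plus 5 SD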;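 note: more negative B-score means stronger inhibition of thallium flux through KCNK3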
# KCNQ1 pot: potentiators or activators of human KCNQ1 potassium channel; CHO-K1 KCNQ1, thallium flux FluxOR fluorescence; active compounds read high; actives 0.35% (n = 310,000); B-score at 10 µM; P51787;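 active = fluorescence ratio B-score, a plate-corrected score, at least three library SD, with initial intensity B-score within 5 SD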
#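 Material: CHO-K1 cells stably expressing KCNQ1. Medium: assay buffer for compound exposure, DMSO matched across wells. Reagent: K+/Tl+ depolarizing stimulus. Compound dosing: single-concentration screen. Times: 37 °C overnight plating, 90-min dark dye load, 20-min compound pretreatment. Technique: FluxOR Tl+ flux fluorescence.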
# KCC2 mod: KCC2 (human) Cl- transport modulation; KCC2 cells, thallium flux FluoZin-2 fluorescence; B-score of Tl+ flux slope (higher = more flux/activation; lower = inhibition) at 10 µM; Q9H2X9; actives 2.2% (n = 190,000); AID 1456;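 active = thallium flux slope and its plate-corrected score both differing from the plate sample mean at a set confidence after two filtering rounds, in either direction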;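 note: slope of fluorescence scaled to starting intensity during 10 to 20 s after thallium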
# KCNK9 inh: blocks the human KCNK9 two-pore domain potassium channel; Q9NPC2; HEK293 KCNK9, FluxOR thallium flux fluorescence; active compounds read low; B-score at 10 µM; actives 1.2% (n = 310,000); AID 488922;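 active = ratio B-score over 3 SD below the library mean, with starting fluorescence within 5 SD of its mean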;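 note: negative B-score means less thallium flux so channel inhibition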
# Target sequence (Q9NPC2 whole entry, looked up, the tested form may be a part): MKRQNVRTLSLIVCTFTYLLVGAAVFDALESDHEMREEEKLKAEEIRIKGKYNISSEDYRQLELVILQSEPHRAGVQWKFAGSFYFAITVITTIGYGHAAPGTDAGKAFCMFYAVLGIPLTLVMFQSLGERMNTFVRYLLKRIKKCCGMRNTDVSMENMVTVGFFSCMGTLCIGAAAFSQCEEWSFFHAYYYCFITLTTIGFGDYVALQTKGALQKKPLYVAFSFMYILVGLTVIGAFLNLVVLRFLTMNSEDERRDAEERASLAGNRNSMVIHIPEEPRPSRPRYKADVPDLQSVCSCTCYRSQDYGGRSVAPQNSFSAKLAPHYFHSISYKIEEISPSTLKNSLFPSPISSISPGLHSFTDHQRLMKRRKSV
# KCNQ1 inh: inhibitors of human KCNQ1 potassium channel; P51787; CHO-K1 KCNQ1, FluxOR thallium flux fluorescence; active compounds read high; B-score at 10 µM; actives 1.3% (n = 310,000);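 active = compounds whose thallium flux B-score, printed positive for inhibition, exceeds three library SD while starting fluorescence stays within three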;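 note: channel opened by potassium depolarization with thallium stimulus after 20 min compound exposure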
# KCNK9 inh conf: human KCNK9 inhibitor confirmation | shares compounds with KCNK9 inh | HEK293 KCNK9 cells, FluxOR thallium flux fluorescence | inhibition, % at 10 µM | actives 43% (n = 4,900);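 active = thallium signal inhibited by more than 5 SD of the compound-free buffer control wells, on both duplicate plates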
# Kir2-1 spec: tests whether KCNK9 modulators also affect mouse Kir2.1 | AID 492993 | inhibition, % at 10 µM | shares compounds with KCNK9 inh | actives 4% (n = 4,900) | Kir2.1 cells, FluxOR thallium flux fluorescence;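 active = thallium signal drop more than 5 SD beyond the mean of the no-compound control wells, seen in both duplicate plates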;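 note: signal is fluorescence rise after thallium addition divided by baseline fluorescence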
# HEK293 Tl ctr: second check of KCNK9 modulator effects in non-induced HEK293 cells. shares compounds with KCNK9 inh. inhibition, % at 10 µM. AID 492997. actives 40% (n = 4,900). FluxOR thallium flux;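 active = thallium signal drop beyond 5 SD of the untreated control mean, on both duplicate plates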
# Numbers stand for hits; i = inactive; nt = no result given.
SMILES,hERG protect,KCNK3 inh,KCNQ1 pot,KCC2 mod,KCNK9 inh,KCNQ1 inh,KCNK9 inh conf,Kir2-1 spec,HEK293 Tl ctr
CNC(=S)N(CCc1cccc(C)c1)Cc1cc2cc(OC)c(OC)cc2[nH]c1=O,i,i,i,i,i,i,nt,nt,nt
CCCCn1c(SCC(=O)c2c(N)n(C3CC3)c(=O)[nH]c2=O)nc2cc(S(N)(=O)=O)ccc21,nt,i,nt,nt,nt,nt,nt,nt,nt
CCc1c(C)nc2cc(-c3cccc(Br)c3)[nH]n2c1=O,i,i,i,nt,i,i,nt,nt,nt
Cc1ccc(C2(C)NC(=O)N(CC(=O)Nc3ccc(Cl)c(S(=O)(=O)N4CCCCC4)c3)C2=O)cc1 (stereo not drawn),i,i,i,nt,i,i,nt,nt,nt
COc1ccc2c(c1)C(=NNc1ccc(C(=O)O)cc1)c1cc(OC)ccc1-2,i,i,i,nt,i,i,i,i,i
O=c1c2sc3nc(N4CCOCC4)c4c(c3c2ncn1-c1ccccc1)CCCC4,i,i,i,i,i,i,nt,nt,nt
CCn1c2c(c3cc(Br)ccc31)CCC/C2=N\O,i,i,i,i,i,i,nt,nt,nt
CC(C)N(C(C)C)S(=O)(=O)c1ccc(N2CCc3ccccc3C2)nc1,i,i,i,nt,i,i,i,i,i
O=C(CNc1ccc(Br)cc1)NC(=O)NC1CCCCC1,nt,i,nt,nt,nt,nt,nt,nt,nt
CC(C)c1ccc(S(=O)(=O)/N=C2/C=CC(=O)c3ccccc32)cc1,nt,nt,nt,i,nt,nt,nt,nt,nt
Nc1nc(-c2cccs2)c(-c2cccs2)s1,i,i,i,nt,-8.8,i,44.0%,i,i
COC(=O)c1cc(-c2c(-c3ccc4c(c3)OCO4)noc2-c2ccsc2)cc([N+](=O)[O-])c1,i,i,i,nt,i,i,nt,nt,nt
Clc1ccc(N=c2ssnc2Cl)cc1,i,i,i,i,i,i,nt,nt,nt
COc1ccc(-c2csc(N3CCN(S(=O)(=O)c4ccc5c(c4)NC(=O)CO5)CC3)n2)cc1,i,i,i,nt,i,i,nt,nt,nt
C/C(=C\C(=O)c1ccc(Br)cc1)Nc1ccc(Cl)cc1,i,i,i,i,i,i,nt,nt,nt
Cc1ccc(CNC(=O)CNS(=O)(=O)c2ccc3c(c2)C(C)(C)C(=O)N3C)cc1,i,i,i,nt,i,i,nt,nt,nt
Cc1c(NC(=O)c2cccc(NC(=O)Cc3ccc(F)cc3)c2)c(=O)n(-c2ccccc2)n1C,nt,i,nt,nt,nt,nt,nt,nt,nt
CCC1(O)CC2CN(CCc3c([nH]c4ccccc34)C(C(=O)OC)(c3cc4c(cc3OC)N(C=O)C3C(O)(C(=O)OC)C(OC(C)=O)C5(CC)C=CCN6CCC43C65)C2)C1 (stereo not drawn),nt,i,nt,nt,nt,nt,nt,nt,nt
C=CCn1c(COc2ccc3c(c2)CCCC3)nnc1SCC(=O)Nc1cccc(SC)c1,i,i,i,nt,i,9,i,i,30%
O=C(Nc1nc(-c2ccccc2)cs1)c1cccc(S(=O)(=O)N2CCN(Cc3ccccc3)CC2)c1,i,i,i,i,i,i,i,i,i
CS(=O)(=O)c1ccc(NS(=O)(=O)c2ccc(Cl)c(C(=O)NCc3ccco3)c2)cc1,nt,i,nt,nt,nt,nt,nt,nt,nt
CC(C)(C)OC(=O)C[C@H]1C/C=C\C[C@H](CC(=O)NCCO)C(=O)NCCOC1=O,nt,i,nt,nt,nt,nt,nt,nt,nt
O=C(NCC(c1ccco1)N1CCc2ccccc2C1)c1ccc(Br)cc1 (stereo not drawn),i,i,i,nt,i,i,i,i,35.0%
COc1ccc(OCCCCOc2ccccc2Cl)cc1,i,i,i,i,i,i,nt,nt,nt
CCCCn1c(N)c(N(C(=O)CSc2nnnn2-c2ccccc2C)C2CCCC2)c(=O)[nH]c1=O,nt,i,nt,nt,nt,nt,nt,nt,nt
